Data as given in ChEMBL document CHEMBL4311940, “Design, Synthesis, and Biological Evaluation of 4-Methyl Quinazoline Derivatives as Anticancer Agents Simultaneously Targeting Phosphoinositide 3-Kinases and Histone Deacetylases” (J Med Chem, 2019).
Calls of active or inactive are those of the source. The calls are words filed in the database; no cut-off is given here.

Assays:
HCT-116 [1] = assay: Antiproliferative activity against human HCT116 cells after 96 hrs by MTT assay; assay type: functional, cell-based; conditions: HCT-116, 96 h
Histone deacetylase 1 = Histone deacetylase 1 (Homo sapiens, UniProt Q13547); assay: Inhibition of recombinant C-terminal His/FLAG-tagged HDAC1 (unknown origin) expressed in baculovirus infected Sf9 insect cells using Ac-peptide as substrate preincubated for 15 mins followed by substrate addition and measured after 1 hr
[2] = target: Phosphatidylinositol 4,5-bisphosphate 3-kinase catalytic subunit alpha isoform (Homo sapiens, UniProt P42336); assay: Inhibition of recombinant human PI3Kalpha using PIP2 as substrate incubated for 1 hr by kinase-glo assay
HCT-116 [3] = assay: Potency index, ratio of IC50 for SAHA to test compound IC50 for human HCT116 cells; assay type: functional
HCT-116 [4] = assay: Induction of apoptosis in human HCT116 cells assessed as live cells at 500 nM after 48 hrs by Annexin V-FITC/propidium iodide staining-based flow cytometric analysis (reference value: 89.6%); assay type: functional
HCT-116 [5] = assay: Induction of apoptosis in human HCT116 cells assessed as early apoptotic cells at 500 nM after 48 hrs by Annexin V-FITC/propidium iodide staining-based flow cytometric analysis (reference value: 1.33%); assay type: functional
HCT-116 [6] = assay: Induction of apoptosis in human HCT116 cells assessed as late apoptotic cells at 500 nM after 48 hrs by Annexin V-FITC/propidium iodide staining-based flow cytometric analysis (reference value: 3.87%); assay type: functional
HCT-116 [7] = assay: Induction of apoptosis in human HCT116 cells assessed as necrotic cells at 500 nM after 48 hrs by Annexin V-FITC/propidium iodide staining-based flow cytometric analysis (reference value: 5.23%); assay type: functional
HCT-116 [8] = assay: Induction of cell cycle arrest in human HCT116 cells assessed as accumulation at G2/M phase at 500 nM after 24 hrs by propidium iodide/RNase staining-based FACS analysis; assay type: functional
How it was run: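 HCT116 cells cultured overnight in 6-well plates, exposed to compound at various concentrations for 24 h; FxCycle PI/RNase staining and flow cytometry for cell cycle phase distribution.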

Sequence of Phosphatidylinositol 4,5-bisphosphate 3-kinase catalytic subunit alpha isoform (P42336 whole entry, canonical isoform): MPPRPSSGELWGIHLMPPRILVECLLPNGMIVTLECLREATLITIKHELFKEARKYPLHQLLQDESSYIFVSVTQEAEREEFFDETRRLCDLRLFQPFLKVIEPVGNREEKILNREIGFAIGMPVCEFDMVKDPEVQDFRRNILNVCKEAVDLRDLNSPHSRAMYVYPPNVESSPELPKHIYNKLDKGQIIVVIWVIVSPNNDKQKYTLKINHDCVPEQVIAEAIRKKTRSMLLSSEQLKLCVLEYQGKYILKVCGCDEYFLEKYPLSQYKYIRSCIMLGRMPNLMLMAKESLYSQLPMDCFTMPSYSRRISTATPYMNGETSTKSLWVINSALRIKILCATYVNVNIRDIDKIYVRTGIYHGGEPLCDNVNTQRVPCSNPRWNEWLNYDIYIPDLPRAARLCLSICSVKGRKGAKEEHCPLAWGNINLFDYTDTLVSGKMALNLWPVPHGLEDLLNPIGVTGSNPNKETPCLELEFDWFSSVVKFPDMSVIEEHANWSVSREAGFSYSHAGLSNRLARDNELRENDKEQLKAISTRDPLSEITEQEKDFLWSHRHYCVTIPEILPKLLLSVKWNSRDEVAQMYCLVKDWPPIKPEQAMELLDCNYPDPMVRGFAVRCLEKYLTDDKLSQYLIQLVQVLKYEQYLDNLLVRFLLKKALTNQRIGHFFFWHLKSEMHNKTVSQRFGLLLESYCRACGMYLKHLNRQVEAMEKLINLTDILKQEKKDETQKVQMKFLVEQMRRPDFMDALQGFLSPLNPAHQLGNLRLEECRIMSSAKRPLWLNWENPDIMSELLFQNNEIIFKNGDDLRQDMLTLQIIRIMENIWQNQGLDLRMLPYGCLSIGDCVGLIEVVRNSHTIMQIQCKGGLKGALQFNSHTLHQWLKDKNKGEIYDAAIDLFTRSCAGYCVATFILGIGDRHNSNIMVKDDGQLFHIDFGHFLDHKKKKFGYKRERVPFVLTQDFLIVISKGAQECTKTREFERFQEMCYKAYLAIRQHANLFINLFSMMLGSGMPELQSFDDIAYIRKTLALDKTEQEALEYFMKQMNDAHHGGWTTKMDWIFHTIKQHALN
Sequence of Histone deacetylase 1 (Q13547 whole entry, canonical isoform): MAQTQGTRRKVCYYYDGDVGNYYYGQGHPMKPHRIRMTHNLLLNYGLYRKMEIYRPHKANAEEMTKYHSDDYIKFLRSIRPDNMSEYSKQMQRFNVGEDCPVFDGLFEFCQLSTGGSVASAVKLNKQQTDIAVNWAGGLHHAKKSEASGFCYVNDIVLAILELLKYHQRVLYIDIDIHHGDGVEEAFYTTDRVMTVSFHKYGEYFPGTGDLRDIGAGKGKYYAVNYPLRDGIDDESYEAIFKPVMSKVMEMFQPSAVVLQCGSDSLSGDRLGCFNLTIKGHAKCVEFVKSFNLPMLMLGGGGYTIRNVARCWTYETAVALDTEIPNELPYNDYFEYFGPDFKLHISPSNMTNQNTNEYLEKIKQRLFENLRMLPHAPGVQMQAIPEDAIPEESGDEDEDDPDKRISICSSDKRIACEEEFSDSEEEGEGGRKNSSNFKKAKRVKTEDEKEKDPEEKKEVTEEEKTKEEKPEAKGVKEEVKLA

Row | Structure (SMILES) | IC50 (HCT-116 [1]) [µM] | IC50 (Histone deacetylase 1) [µM] | IC50 [2] [µM] | Ratio IC50 (HCT-116 [3]) | Activity (HCT-116 [4]) [%] | Activity (HCT-116 [5]) [%] | Activity (HCT-116 [6]) [%] | Activity (HCT-116 [7]) [%] | Activity (HCT-116 [8])
1 | COc1ccc(-c2cc(OCCCCCCCC(=O)NO)c3ncnc(C)c3c2)cn1 | 0.8 | 0.0037 | 0.143 | – | – | – | – | – | –
2 | COc1ncc(-c2cc(OCCCCCC(=O)NO)c3ncnc(C)c3c2)cc1F | 1.2 | 0.037 | 0.03 | – | – | – | – | – | –
3 | COc1ncc(-c2cc(OCCCCCCC(=O)NO)c3ncnc(C)c3c2)cc1NS(C)(=O)=O | 37 | 0.0013 | 0.0023 | – | – | – | – | – | –
4 | COc1ccc(-c2cc(OCCCN(C)c3ncc(C(=O)NO)cn3)c3ncnc(C)c3c2)cn1 | 0.1 | 0.0025 | 0.213 | – | – | – | – | – | –
5 | COc1ncc(-c2cc(OCCCCN(C)c3ncc(C(=O)NO)cn3)c3ncnc(C)c3c2)cc1F | 0.25 | 0.0033 | 0.048 | – | – | – | – | – | –
6 | COc1ncc(-c2cc(OCCCN(C)c3ncc(C(=O)NO)cn3)c3ncnc(C)c3c2)cc1F | 0.082 | 0.0024 | 0.094 | – | – | – | – | – | –
7 | COc1ccc(-c2cc(OCCCCCCCCC(=O)NO)c3ncnc(C)c3c2)cn1 | 0.76 | 0.003 | 0.162 | – | – | – | – | – | –
8 | COc1ncc(-c2cc(OCCCN(C)c3ncc(C(=O)NO)cn3)c3ncnc(C)c3c2)cc1NS(=O)(=O)c1ccc(F)cc1F | 2.9 | 0.011 | 0.0011 | – | – | – | – | – | –
9 | COc1ccc(-c2cc(OCCCCC(=O)NO)c3ncnc(C)c3c2)cn1 | 1.4 | 0.084 | 0.051 | – | – | – | – | – | –
10 | COc1ncc(-c2cc(OCCNc3ncc(C(=O)NO)cn3)c3ncnc(C)c3c2)cc1F | 4.6 | 0.0053 | 0.043 | – | – | – | – | – | –
11 | COc1ncc(-c2cc(OCCCC(=O)NO)c3ncnc(C)c3c2)cc1NS(=O)(=O)c1ccc(F)cc1F | > 10 | 0.037 | 0.0013 | – | – | – | – | – | –
12 | COc1ccc(-c2cc(OCCCCCCC(=O)NO)c3ncnc(C)c3c2)cn1 | 0.14 | 0.0013 | 0.102 | 10 | – | – | – | – | –
13 | COc1ncc(-c2cc(OCCCNc3ncc(C(=O)NO)cn3)c3ncnc(C)c3c2)cc1F | 2.1 | 0.004 | 0.043 | – | – | – | – | – | –
14 | COc1ncc(-c2cc(OCCCCCCCC(=O)NO)c3ncnc(C)c3c2)cc1NS(=O)(=O)c1ccc(F)cc1F | 1.5 | 0.0018 | 0.00063 | – | – | – | – | – | –
15 | COc1ncc(-c2cc(OCCCCNc3ncc(C(=O)NO)cn3)c3ncnc(C)c3c2)cc1F | 9.3 | 0.011 | 0.041 | – | – | – | – | – | –
16 | O=C(CCCCCCC(=O)Nc1ccccc1)NO [VORINOSTAT] | – | – | – | – | 87.7 | 2.72 | 5.21 | 4.33 | Active
17 | COc1ncc(-c2cc(OCCCCCCCC(=O)NO)c3ncnc(C)c3c2)cc1F | 1.4 | 0.0033 | 0.054 | – | – | – | – | – | –
18 | COc1ncc(-c2cc(OCCCCCC(=O)NO)c3ncnc(C)c3c2)cc1NS(=O)(=O)c1ccc(F)cc1F | 0.54 | 0.039 | 0.00066 | – | – | – | – | – | –
